Results from ChEMBL document CHEMBL1129286, “In vitro and in vivo studies of benzisoquinoline ligands for the brain synaptic vesicle monoamine transporter” (J Med Chem, 1996).

Experiments:
Mus musculus [1] = assay: Competition of compound for the in vivo localization of [11C] Methoxytetrabenazine in mouse Striatum; %ID/g (%injected dose/g); assay type: functional, organism-based
Outline: (§1)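 CD-1 mice anesthetized with diethyl ether, given by tail vein a mixture of [11C]methoxytetrabenazine (100-300 µCi) plus 10 mg/kg test compound in 10% ethanol in saline, then allowed to recover. Controls received radiotracer in saline with no competitor. Killed under ether at 15 min, regional brain radioactivity read as %ID/g; mean ± SD, unpaired Student's t-test versus controls.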

[2] = biological target: Synaptic vesicular amine transporter (Rattus norvegicus, UniProt Q01827); assay: In vitro inhibition of [3H]- Methoxytetrabenazine binding to rat brain vesicular monoamine transporter 2 (VMAT2)
Sequence of Synaptic vesicular amine transporter (Q01827 whole entry): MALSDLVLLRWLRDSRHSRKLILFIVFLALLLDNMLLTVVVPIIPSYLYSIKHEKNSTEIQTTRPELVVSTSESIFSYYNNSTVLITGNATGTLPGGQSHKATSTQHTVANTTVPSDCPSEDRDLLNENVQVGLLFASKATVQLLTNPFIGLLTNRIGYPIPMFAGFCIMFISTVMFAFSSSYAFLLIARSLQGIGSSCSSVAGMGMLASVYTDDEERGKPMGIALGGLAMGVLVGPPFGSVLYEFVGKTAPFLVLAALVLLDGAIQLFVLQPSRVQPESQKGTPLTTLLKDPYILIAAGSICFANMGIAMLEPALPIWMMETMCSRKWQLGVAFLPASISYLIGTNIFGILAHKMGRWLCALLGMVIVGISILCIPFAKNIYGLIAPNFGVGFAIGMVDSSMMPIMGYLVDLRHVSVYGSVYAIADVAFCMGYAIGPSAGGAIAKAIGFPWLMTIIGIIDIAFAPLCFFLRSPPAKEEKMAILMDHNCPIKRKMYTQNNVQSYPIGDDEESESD
Outline: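 Autoradiographic competition on rat brain coronal sections (20, caudate-putamen level) on slides. Sections prewashed at 25 °C in sucrose buffer (300 mM sucrose, 50 mM Tris, 1 mM EDTA, pH 8.0), then incubated 3 h with 10 nM [3H]methoxytetrabenazine and test drug from 1 nM. Washed 3 × 3 min, dipped in 4 °C water, air-dried, film-exposed 2 weeks.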

Mus musculus [3] = assay: Competition of compound for the in vivo localization of [11C] Methoxytetrabenazine in mouse Hyphalamus; %ID/g (%injected dose/g); assay type: functional, organism-based; outline: as §1

| Structure (SMILES) | Ki [2] [nM] | ID/g (Mus musculus [1]) [%] | ID/g (Mus musculus [3]) [%] |
| --- | --- | --- | --- |
| CC[C@]1(O)C[C@@H]2c3cc(OC)c(OC)cc3CCN2C[C@H]1CC(C)C | 42 | 3.24 | 2 |
| COc1cc2c(cc1OC)[C@H]1CC(=O)[C@H](CC(C)C)CN1CC2 | – | 2.26 | 1.71 |
| COc1cc2c(cc1OC)[C@H]1C[C@@](O)(CC(C)C)[C@H](CC(C)C)CN1CC2 | 33 | 5.33 | 2.93 |

Further lines, with some results ahead:

| Ki [2] [nM] | Structure (SMILES) | ID/g (Mus musculus [1]) [%] | ID/g (Mus musculus [3]) [%] |
| --- | --- | --- | --- |
| 2.6 | COc1cc2c(cc1OC)[C@H]1C[C@@](C)(O)[C@H](CC(C)C)CN1CC2 | 2.09 | 1.96 |
| 136 | COc1cc2c(cc1OC)[C@H]1C[C@@](O)(C(C)C)[C@H](CC(C)C)CN1CC2 | 6.21 | 3.06 |
| 84 | CCC[C@]1(O)C[C@@H]2c3cc(OC)c(OC)cc3CCN2C[C@H]1CC(C)C | 4.26 | 1.96 |
| 12 | COc1cc2c(cc1OC)[C@H]1C[C@](C)(O)[C@H](CC(C)C)CN1CC2 | 2.35 | 1.79 |
